Measurements published in ChEMBL document CHEMBL2424530, “Synthesis, biological evaluation and molecular docking studies of pyrazole derivatives coupling with a thiourea moiety as novel CDKs inhibitors” (Eur J Med Chem, 2013).

Tests used:
[1] = target: Cyclin-dependent kinase 4 (Homo sapiens, UniProt P11802); experiment: Inhibition of CDK4 (unknown origin) using histone H1 as substrate after 10 mins in presence of [gamma-32P]-ATP
In short: (§1)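 Radiometric kinase reaction in 50 mM Tris-HCl with ATP plus γ-³²P ATP, 10 mM MgCl₂, 5 mM DTT and histone H1 substrate. It ran 10 min with inhibitor and was stopped with 30% phosphoric acid. Mixtures were spotted on P81 paper and washed five times with 10 mM Tris-HCl (pH 8.0)/0.1 M NaCl. Spot radioactivity was imaged, and IC₅₀ was the concentration giving 50% inhibition.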

[2] = target: Cyclin-dependent kinase 2 (Homo sapiens, UniProt P24941); experiment: Inhibition of human N-terminal hexahistidine-tagged CDK2 expressed in baculovirus infected Sf21 cells using histone H1 as substrate after 10 mins in presence of [gamma-32P]-ATP
A549 [3] = experiment: Cell cycle arrest in human A549 cells assessed as accumulation at subG0 phase at 1 uM after 36 hrs by propidium iodide staining-based FACS flow cytometric analysis relative to control; type: functional
A549 [4] = experiment: Cell cycle arrest in human A549 cells assessed as accumulation at subG0 phase at 0.5 uM after 36 hrs by propidium iodide staining-based FACS flow cytometric analysis relative to control; type: functional
A549 [5] = experiment: Cell cycle arrest in human A549 cells assessed as accumulation at G0/G1 phase after 36 hrs by propidium iodide staining-based FACS flow cytometric analysis; type: functional
[6] = target: Epidermal growth factor receptor (Homo sapiens, UniProt P00533); experiment: Inhibition of human C-terminal EGFR tyrosine kinase domain
A549 [7] = experiment: Cell cycle arrest in human A549 cells assessed as accumulation at subG0 phase at 2 uM after 36 hrs by propidium iodide staining-based FACS flow cytometric analysis relative to control; type: functional
[8] = Cytotoxicity against human H460 cells assessed as growth inhibition after 24 to 48 hrs by CCK8 assay; type: functional, cell-based; details: NCI-H460
In short: (§2)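 CCK8 proliferation assay: 1-5 × 10³ cells per well grew for 12 h, then were exposed to increasing compound concentrations in 10% FBS for 24 or 48 h. CCK8 dye was added for 1-2 h and plates were read on a multilabel counter. Percent inhibition or IC₅₀ was calculated against DMSO-treated control wells.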

[9] = target: Cyclin-dependent kinase 1 (Homo sapiens, UniProt P06493); experiment: Inhibition of CDK1 (unknown origin) using histone H1 as substrate after 10 mins in presence of [gamma-32P]-ATP; in short: as §1
A549 [10] = experiment: Cell cycle arrest in human A549 cells assessed as accumulation at S phase at 0.5 uM after 36 hrs by propidium iodide staining-based FACS flow cytometric analysis (reference value: 40.84%); type: functional
A549 [11] = experiment: Cell cycle arrest in human A549 cells assessed as accumulation at G0/G1 phase at 0.5 uM after 36 hrs by propidium iodide staining-based FACS flow cytometric analysis (reference value: 57.07%); type: functional
A549 [12] = experiment: Cytotoxicity against human A549 cells assessed as growth inhibition after 24 to 48 hrs by CCK8 assay; type: functional, cell-based; in short: as §2
A549 [13] = experiment: Cell cycle arrest in human A549 cells assessed as accumulation at S phase at 2 uM after 36 hrs by propidium iodide staining-based FACS flow cytometric analysis (reference value: 40.84%); type: functional
MCF7 = experiment: Cytotoxicity against human MCF7 cells assessed as growth inhibition after 24 to 48 hrs by CCK8 assay; type: functional, cell-based; in short: as §2
A549 [14] = experiment: Cell cycle arrest in human A549 cells assessed as accumulation at G2/M phase at 2 uM after 36 hrs by propidium iodide staining-based FACS flow cytometric analysis (reference value: 2.09%); type: functional
A549 [15] = experiment: Cell cycle arrest in human A549 cells assessed as accumulation at G2/M phase at 0.5 uM after 36 hrs by propidium iodide staining-based FACS flow cytometric analysis (reference value: 2.09%); type: functional
A549 [16] = experiment: Cell cycle arrest in human A549 cells assessed as accumulation at S phase at 1 uM after 36 hrs by propidium iodide staining-based FACS flow cytometric analysis (reference value: 40.84%); type: functional
[17] = target: Cyclin-dependent kinase 5 (Homo sapiens, UniProt Q00535); experiment: Inhibition of CDK5 (unknown origin) using histone H1 as substrate after 10 mins in presence of [gamma-32P]-ATP; in short: as §1
A549 [18] = experiment: Cell cycle arrest in human A549 cells assessed as accumulation at G0/G1 phase at 2 uM after 36 hrs by propidium iodide staining-based FACS flow cytometric analysis (reference value: 57.07%); type: functional
A549 [19] = experiment: Cell cycle arrest in human A549 cells assessed as accumulation at G2/M phase at 1 uM after 36 hrs by propidium iodide staining-based FACS flow cytometric analysis (reference value: 2.09%); type: functional
[20] = target: Cyclin-dependent kinase 6 (Homo sapiens, UniProt Q00534); experiment: Inhibition of CDK6 (unknown origin) using histone H1 as substrate after 10 mins in presence of [gamma-32P]-ATP; in short: as §1
A549 [21] = experiment: Cell cycle arrest in human A549 cells assessed as accumulation at G0/G1 phase at 1 uM after 36 hrs by propidium iodide staining-based FACS flow cytometric analysis (reference value: 57.07%); type: functional
[22] = target: Cyclin-dependent kinase 7 (Homo sapiens, UniProt P50613); experiment: Inhibition of CDK7 (unknown origin) using histone H1 as substrate after 10 mins in presence of [gamma-32P]-ATP; in short: as §1
[23] = target: Vascular endothelial growth factor receptor 2 (Homo sapiens, UniProt P35968); experiment: Inhibition of human VEGFR2 tyrosine kinase domain (Asp807 to Val1356) using poly-(Glu4-Tyr) as substrate incubated for 15 mins prior to ATP addition measured after 40 mins by DELFIA
Chain of Vascular endothelial growth factor receptor 2 (P35968 whole entry, the tested form may be a part): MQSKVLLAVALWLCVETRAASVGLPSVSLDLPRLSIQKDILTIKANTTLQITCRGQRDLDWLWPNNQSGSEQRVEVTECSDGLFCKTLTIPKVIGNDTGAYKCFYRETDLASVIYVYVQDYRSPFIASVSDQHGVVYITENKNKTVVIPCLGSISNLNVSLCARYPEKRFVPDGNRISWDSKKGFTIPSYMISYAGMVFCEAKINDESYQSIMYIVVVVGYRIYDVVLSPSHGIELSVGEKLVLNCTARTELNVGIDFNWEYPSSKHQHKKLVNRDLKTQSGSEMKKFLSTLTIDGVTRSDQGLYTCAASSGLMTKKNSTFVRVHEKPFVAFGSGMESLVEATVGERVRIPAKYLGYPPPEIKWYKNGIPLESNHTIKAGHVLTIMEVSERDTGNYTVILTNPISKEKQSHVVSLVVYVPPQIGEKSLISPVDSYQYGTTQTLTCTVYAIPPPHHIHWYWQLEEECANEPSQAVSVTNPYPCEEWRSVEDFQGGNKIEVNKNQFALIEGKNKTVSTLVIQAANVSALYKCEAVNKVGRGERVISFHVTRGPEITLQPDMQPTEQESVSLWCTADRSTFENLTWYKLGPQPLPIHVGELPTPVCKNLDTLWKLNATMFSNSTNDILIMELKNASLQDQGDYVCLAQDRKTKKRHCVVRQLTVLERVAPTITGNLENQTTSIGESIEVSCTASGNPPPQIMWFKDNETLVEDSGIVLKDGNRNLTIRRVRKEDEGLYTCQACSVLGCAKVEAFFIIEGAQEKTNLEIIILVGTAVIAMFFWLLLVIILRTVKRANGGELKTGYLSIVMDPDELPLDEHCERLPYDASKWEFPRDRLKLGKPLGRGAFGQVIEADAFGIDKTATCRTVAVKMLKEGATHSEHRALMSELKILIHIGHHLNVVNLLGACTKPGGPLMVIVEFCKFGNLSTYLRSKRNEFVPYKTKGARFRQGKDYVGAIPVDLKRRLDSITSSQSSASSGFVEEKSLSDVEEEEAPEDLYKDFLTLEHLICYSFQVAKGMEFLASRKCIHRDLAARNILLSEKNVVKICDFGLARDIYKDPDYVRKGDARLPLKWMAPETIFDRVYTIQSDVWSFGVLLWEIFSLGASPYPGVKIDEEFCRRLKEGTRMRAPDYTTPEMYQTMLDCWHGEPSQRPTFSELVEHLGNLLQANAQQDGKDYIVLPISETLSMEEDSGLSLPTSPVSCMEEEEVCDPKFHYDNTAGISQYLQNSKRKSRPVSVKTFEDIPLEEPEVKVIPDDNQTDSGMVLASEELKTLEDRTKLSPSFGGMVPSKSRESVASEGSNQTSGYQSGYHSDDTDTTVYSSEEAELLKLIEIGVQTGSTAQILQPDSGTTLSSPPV

Chain of Cyclin-dependent kinase 1 (P06493 whole entry): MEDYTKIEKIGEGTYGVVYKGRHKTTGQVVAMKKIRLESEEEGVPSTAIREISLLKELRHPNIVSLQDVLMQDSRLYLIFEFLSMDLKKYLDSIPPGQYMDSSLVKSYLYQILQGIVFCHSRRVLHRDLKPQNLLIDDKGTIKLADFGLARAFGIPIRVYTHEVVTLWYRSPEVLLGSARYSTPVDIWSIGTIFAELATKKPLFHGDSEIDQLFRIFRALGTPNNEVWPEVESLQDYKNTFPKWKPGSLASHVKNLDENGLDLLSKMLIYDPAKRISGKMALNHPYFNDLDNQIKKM
Chain of Cyclin-dependent kinase 5 (Q00535 whole entry): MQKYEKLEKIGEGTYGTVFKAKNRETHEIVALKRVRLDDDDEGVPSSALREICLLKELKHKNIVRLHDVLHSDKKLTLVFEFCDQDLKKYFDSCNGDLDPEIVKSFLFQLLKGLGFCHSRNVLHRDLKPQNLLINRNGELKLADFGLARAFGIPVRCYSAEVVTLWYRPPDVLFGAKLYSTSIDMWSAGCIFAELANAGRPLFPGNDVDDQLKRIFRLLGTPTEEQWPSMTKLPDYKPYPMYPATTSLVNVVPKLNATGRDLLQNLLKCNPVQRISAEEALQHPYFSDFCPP
Chain of Cyclin-dependent kinase 4 (P11802 whole entry): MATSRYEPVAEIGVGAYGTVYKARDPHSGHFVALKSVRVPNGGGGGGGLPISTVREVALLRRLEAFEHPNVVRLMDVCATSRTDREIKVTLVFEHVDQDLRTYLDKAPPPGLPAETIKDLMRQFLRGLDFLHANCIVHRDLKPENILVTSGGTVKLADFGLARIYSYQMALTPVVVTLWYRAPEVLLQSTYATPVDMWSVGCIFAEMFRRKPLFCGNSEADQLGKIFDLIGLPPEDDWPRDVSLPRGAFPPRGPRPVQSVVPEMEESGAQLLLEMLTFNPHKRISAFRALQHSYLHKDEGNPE
Chain of Epidermal growth factor receptor (P00533 whole entry, the tested form may be a part): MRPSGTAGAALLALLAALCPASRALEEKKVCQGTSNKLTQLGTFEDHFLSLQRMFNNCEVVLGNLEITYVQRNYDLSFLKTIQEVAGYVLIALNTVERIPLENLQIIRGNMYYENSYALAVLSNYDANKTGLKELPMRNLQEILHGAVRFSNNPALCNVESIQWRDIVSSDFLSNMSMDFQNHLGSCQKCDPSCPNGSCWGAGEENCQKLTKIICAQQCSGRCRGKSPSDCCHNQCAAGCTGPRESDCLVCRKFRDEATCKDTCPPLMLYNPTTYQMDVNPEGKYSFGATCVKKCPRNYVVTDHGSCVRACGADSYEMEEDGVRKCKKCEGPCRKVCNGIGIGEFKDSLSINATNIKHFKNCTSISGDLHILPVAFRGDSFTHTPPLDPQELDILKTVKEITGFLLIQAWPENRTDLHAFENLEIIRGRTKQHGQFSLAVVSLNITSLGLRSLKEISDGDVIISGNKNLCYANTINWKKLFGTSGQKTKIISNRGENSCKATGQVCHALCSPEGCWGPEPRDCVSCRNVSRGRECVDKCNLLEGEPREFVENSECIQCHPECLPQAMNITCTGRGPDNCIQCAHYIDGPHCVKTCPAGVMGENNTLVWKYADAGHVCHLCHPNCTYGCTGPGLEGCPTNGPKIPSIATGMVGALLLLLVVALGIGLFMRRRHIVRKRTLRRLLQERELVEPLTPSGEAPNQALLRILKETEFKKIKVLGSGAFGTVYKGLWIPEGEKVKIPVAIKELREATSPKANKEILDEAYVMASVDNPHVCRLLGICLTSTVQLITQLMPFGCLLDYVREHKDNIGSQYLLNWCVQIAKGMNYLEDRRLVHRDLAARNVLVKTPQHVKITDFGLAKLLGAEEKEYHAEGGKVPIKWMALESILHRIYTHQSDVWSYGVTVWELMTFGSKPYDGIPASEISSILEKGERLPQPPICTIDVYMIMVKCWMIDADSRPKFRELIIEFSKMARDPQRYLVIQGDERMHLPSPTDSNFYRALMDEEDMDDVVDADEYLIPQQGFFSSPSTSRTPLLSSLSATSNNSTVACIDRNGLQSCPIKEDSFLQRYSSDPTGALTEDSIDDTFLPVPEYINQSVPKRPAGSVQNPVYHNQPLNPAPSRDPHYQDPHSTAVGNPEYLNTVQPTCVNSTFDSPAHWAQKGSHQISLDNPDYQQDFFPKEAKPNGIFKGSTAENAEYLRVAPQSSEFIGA
Chain of Cyclin-dependent kinase 6 (Q00534 whole entry): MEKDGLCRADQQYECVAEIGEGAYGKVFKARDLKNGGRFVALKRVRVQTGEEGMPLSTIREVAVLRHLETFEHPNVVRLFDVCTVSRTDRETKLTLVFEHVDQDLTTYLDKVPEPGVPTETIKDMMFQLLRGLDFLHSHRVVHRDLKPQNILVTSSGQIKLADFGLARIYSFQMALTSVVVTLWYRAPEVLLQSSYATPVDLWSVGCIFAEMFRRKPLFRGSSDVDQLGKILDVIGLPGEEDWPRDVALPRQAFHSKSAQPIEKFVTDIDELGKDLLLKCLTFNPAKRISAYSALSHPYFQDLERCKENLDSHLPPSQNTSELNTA
Chain of Cyclin-dependent kinase 7 (P50613 whole entry, the tested form may be a part): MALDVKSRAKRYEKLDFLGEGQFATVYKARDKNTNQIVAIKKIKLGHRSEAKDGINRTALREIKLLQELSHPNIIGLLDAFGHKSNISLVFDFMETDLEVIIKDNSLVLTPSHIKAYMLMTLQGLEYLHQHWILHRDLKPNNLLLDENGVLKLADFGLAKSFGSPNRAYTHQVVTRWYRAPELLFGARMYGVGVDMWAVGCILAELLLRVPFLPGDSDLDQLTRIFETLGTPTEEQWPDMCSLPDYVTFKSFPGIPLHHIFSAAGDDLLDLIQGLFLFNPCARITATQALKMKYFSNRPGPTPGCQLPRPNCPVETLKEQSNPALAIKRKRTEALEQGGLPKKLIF

Structure (SMILES)	IC50 [2] [nM]	IC50 [8] [nM]	IC50 (A549 [12]) [nM]	IC50 (MCF7) [nM]	further results
COc1ccc(NC(=S)NC(=O)c2cn(-c3ccccc3)nc2-c2ccc(OC)cc2)cc1	25	2570	750	4210	IC50 [1]: 35 nM; Activity (A549 [3]): 0%; Activity (A549 [4]): 0%; Activity (A549 [5]): Dose-dependent effect; IC50 [6]: > 5000 nM; Activity (A549 [7]): 0%; IC50 [9]: 522 nM; Activity (A549 [10]): 32.47%; Activity (A549 [11]): 59.49%; Activity (A549 [13]): 28.48%; Activity (A549 [14]): 7.52%; Activity (A549 [15]): 8.04%; Activity (A549 [16]): 34.48%; IC50 [17]: 1090 nM; Activity (A549 [18]): 64%; Activity (A549 [19]): 2.99%; IC50 [20]: 29 nM; Activity (A549 [21]): 62.53%; IC50 [22]: 1420 nM; IC50 [23]: > 5000 nM
COc1ccc(-c2nn(-c3ccccc3)cc2C(=O)NC(=S)Nc2ccc(Cl)cc2)cc1	30	3010	1310	4760	–
O=C(NC(=S)Nc1ccc(F)cc1)c1cn(-c2ccccc2)nc1-c1ccccc1	75	4210	3500	6820	–
Cc1ccc(NC(=S)NC(=O)c2cn(-c3ccccc3)nc2-c2ccc(Cl)cc2)cc1	42	3120	2690	5980	–
COc1ccc(NC(=S)NC(=O)c2cn(-c3ccccc3)nc2-c2ccc(Cl)cc2)cc1	37	3010	2270	5240	IC50 [1]: 40 nM; IC50 [6]: > 5000 nM; IC50 [9]: 571 nM; IC50 [17]: 1360 nM; IC50 [20]: 42 nM; IC50 [22]: 1650 nM; IC50 [23]: > 5000 nM
O=C(NC(=S)Nc1ccc(Cl)cc1)c1cn(-c2ccccc2)nc1-c1ccc(F)cc1	44	3090	2990	5470	–
Cc1ccc(-c2nn(-c3ccccc3)cc2C(=O)NC(=S)Nc2ccc(F)cc2)cc1	41	3980	3420	6420	–
O=C(NC(=S)Nc1ccc(Cl)cc1)c1cn(-c2ccccc2)nc1-c1ccc(Cl)cc1	58	3260	3150	5360	–
COc1ccc(NC(=S)NC(=O)c2cn(-c3ccccc3)nc2-c2ccc(F)cc2)cc1	36	2860	1980	4890	IC50 [1]: 39 nM; IC50 [6]: > 5000 nM; IC50 [9]: 569 nM; IC50 [17]: 1180 nM; IC50 [20]: 33 nM; IC50 [22]: 1640 nM; IC50 [23]: > 5000 nM
Cc1ccc(-c2nn(-c3ccccc3)cc2C(=O)NC(=S)Nc2ccc(Cl)cc2)cc1	63	3650	3170	6210	–
O=C(NC(=S)Nc1ccc(Cl)cc1)c1cn(-c2ccccc2)nc1-c1ccccc1	71	4020	3200	6230	–
Cc1ccc(NC(=S)NC(=O)c2cn(-c3ccccc3)nc2-c2ccc(C)cc2)cc1	52	3760	2830	5660	–
Cc1ccc(NC(=S)NC(=O)c2cn(-c3ccccc3)nc2-c2ccccc2)cc1	69	3960	2800	5900	–
O=C(NC(=S)Nc1ccc(F)cc1)c1cn(-c2ccccc2)nc1-c1ccc(Cl)cc1	59	3640	3980	5990	–
Cc1ccc(NC(=S)NC(=O)c2cn(-c3ccccc3)nc2-c2ccc(F)cc2)cc1	43	2980	2080	5440	–
COc1ccc(-c2nn(-c3ccccc3)cc2C(=O)NC(=S)Nc2ccc(C)cc2)cc1	29	2880	1250	4630	–
COc1ccc(-c2nn(-c3ccccc3)cc2C(=O)NC(=S)Nc2ccc(F)cc2)cc1	32	3050	1430	4990	–
O=C(NC(=S)Nc1ccc(F)cc1)c1cn(-c2ccccc2)nc1-c1ccc(F)cc1	49	3240	3540	5610	–
COc1ccc(NC(=S)NC(=O)c2cn(-c3ccccc3)nc2-c2ccc(C)cc2)cc1	47	3240	2390	5120	IC50 [1]: 40 nM; IC50 [6]: > 5000 nM; IC50 [9]: 584 nM; IC50 [17]: 1420 nM; IC50 [20]: 43 nM; IC50 [22]: 1790 nM; IC50 [23]: > 5000 nM
COc1ccc(NC(=S)NC(=O)c2cn(-c3ccccc3)nc2-c2ccccc2)cc1	56	3540	2500	5460	IC50 [1]: 42 nM; IC50 [6]: > 5000 nM; IC50 [9]: 610 nM; IC50 [17]: 1500 nM; IC50 [20]: 50 nM; IC50 [22]: 1880 nM; IC50 [23]: > 5000 nM
Cn1cnc2c(NCc3ccccc3)nc(NCCO)nc21 [OLOMOUCINE]	–	132000	130000	142000	–
